# b-catenin transl = modulators of beta-catenin nuclear translocation. HeLa beta-catenin nuclear translocation, immunofluorescence imaging. nuclear translocation activity, % at 5 µM. actives 0.3% (n = 190,000);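 active = nuclear translocation activity above 50% at 5 µM, with a well cell count of 50 or more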;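 also: per-cell ratio of nuclear to cytoplasmic median beta-catenin stain intensity; plate controls were DMSO negative control for no effect and GSK-3 inhibitor IX positive control for full effect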
#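 Technique: fluorescence imaging of beta-catenin antibody stain plus DAPI / Material: human HeLa cell line / Incubation: compound treatment 24 h, 37°C, 5% CO2 / Read-out basis: % activation of per-cell nuclear versus cytoplasmic median beta-catenin signal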
# Dynein transport = dynein cargo transport inhibition; 3617.4 mouse cells, GR-EGFP nuclear translocation imaging; test concentration mostly 20 µM; stimulated with dexamethasone, 1 µM; active compounds read low; z-score, hits read low; actives 0.47% (n = 220,000);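 active = plate z-score of nuclear minus cytoplasmic receptor signal below a set negative limit, without overly bright fluorescence or cell loss, cut at about -3.5 in these data, passing the limit was not always enough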;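 also: z-score of nuclear minus cytoplasmic ring GR-EGFP intensity difference per well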
#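 Also added: dexamethasone, 1.0 µM final. Medium: tet-free, stripped-serum medium. Detection: fixed, Hoechst-stained cells imaged at 10x for EGFP. Read-out: nuclear-to-cytoplasmic GR-EGFP distribution per well. Times: induction 48 h, compound 1 h, agonist 30 min.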
# Autophagy HCS = modulators of autophagy; MEF GFP-LC3 puncta imaging; test concentration mostly 10 µM; calls only at 10 µM (by protocol); actives 0.98% (n = 190,000); AID 463193;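 active = percentage of spot-positive cells more than 3 SD above its plate mean, without a fluorescence outlier flag or 80% toxicity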;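 also: spot-positive cell cutoff set from DMSO-treated cells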
# L major viab = inhibitors of Leishmania major promastigote growth | Leishmania major promastigotes, resazurin fluorescence viability | inhibition, % at 10 µM | actives 9% (n = 200,000); in the data active = inhibition above about 50%;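 also: promastigotes grown with compound for 44 hours at 28 °C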
# MT stabilize HCS = stabilizes microtubules in HeLa cells; HeLa tubulin immunostaining HCS, 24 h; share of cells brighter than vehicle mean+2SD; % tubulin-high responders, % at 10 µM; actives 0.83% (n = 200,000);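 active = plate Z-score above 3 for both tubulin-high and condensed-nucleus cell shares, with cell loss under 80%, at 10 µM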;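 also: anti alpha tubulin signal scored within the nucleus-defined area of each cell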
# CHOP inhibitor = CHOP inhibition in unfolded protein response; CHO-K1 CHOP-promoter luciferase, tunicamycin-induced, 15-18 h; inhibition, % at 10 µM; actives 3.8% (n = 220,000); AID 2732;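 active = compounds that reduced the stress-induced luciferase reporter signal by more than about 70% of percent inhibition, limit read from the data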;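 also: 0% = tunicamycin plus vehicle and 100% = wells without tunicamycin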
# Active calls of the source: *; i = inactive; / = no result shown; + = active, no number. This is a sample that favours compounds with a hit; in the whole collection about 12% have one here.
SMILES,b-catenin transl,Dynein transport,Autophagy HCS,L major viab,MT stabilize HCS,CHOP inhibitor
Cc1cc(OCCOCCN2CCCC2)ccc1C(C)C,-1.9,1.97,i,99.9*,4.9,-0.2
O=C(Nc1nc(-c2cccs2)cs1)c1ccc(S(=O)(=O)N2CCCC2)cc1,1.7,1.23,i,76.9*,5.3,43.9
O=C1C(Cl)=C(Nc2ccc(O)cc2)C(=O)c2ccccc21,38.6,-1.48,/,/,/,31.2
CC(CCc1ccccc1)NCC(O)c1ccc(O)c(C(N)=O)c1 (stereo not given),0.7,-0.102,i,84.0*,3.1,18.6
CCN(CC)S(=O)(=O)c1ccc(N2CCCCC2)c(NC(=O)/C=C/c2cc(OC)c(OC)c(OC)c2)c1,-1.2,-0.457,i,68.5*,4.0,5.9
Cc1cc(C)c(NC(=O)NC(=O)C(Cl)(Cl)Cl)c(C)c1,-1.3,1.4,i,13.6,2.2,24.0
Cc1ccc(-c2cc(C(F)(F)F)n3ncc(C(=O)N4CCN(C)CC4)c3n2)cc1,-1.5,-0.271,i,98.7*,5.2,5.5
O=C(CCc1ccc(S(=O)(=O)NCCc2ccccc2)cc1)N1CCN(Cc2ccc3c(c2)OCO3)CC1,/,-0.479,i,78.2*,2.7,54.2
CCCCc1c(O)nc(SCC(=O)O)[nH]c1=O,0.0,-0.383,i,-11.4,2.4,8.1
O=S(=O)(NC1CCCCC1Sc1ncccn1)c1ccc(Cl)cc1 (stereo not given),2.7,0.0252,i,37.6,1.3,21.2
Cc1ccc(S(=O)(=O)N(CC#N)CC#N)cc1,-3.5,-0.879,i,-9.2,0.5,7.2
COc1ccc(C2=NN(C(=O)CSc3ncccn3)C(c3cccc(OC)c3OC)C2)cc1 (stereo not given),2.4,-0.237,i,78.6*,8.6,9.0
CC(C(=O)N1CCN(c2ccc(Cl)cc2)CC1)c1ncc(C(F)(F)F)cc1Cl (stereo not given),/,-0.598,i,-6.3,3.2,71.0*
O=[N+]([O-])c1ccc(O)c(-c2nc(-c3ccccc3)c(-c3cccs3)[nH]2)c1,1.7,2.76,i,37.6,4.7,84.9*
COc1ccccc1CC1(C)NC(=O)N(CC(=O)Nc2cc(C)on2)C1=O (stereo not given),-1.5,2.45,i,-7.3,2.6,21.9
Clc1ccc(C2=CSC3=NCCN23)cc1Cl,-3.5,-0.635,+,48.2,2.3,22.2
CC(C)CCn1c(SCCc2ccccc2)nc2c1c(=O)[nH]c(=O)n2C,-2.0,3.19,i,13.6,3.6,74.7*
Cc1[nH]c2ccccc2c1/C=N/Nc1nc(Nc2ccccc2)nc(N2CCOCC2)n1,/,-0.61,i,99.6*,8.8,-78.9
CCc1ccc(NC(=O)Cn2c(=O)n(CCCC(=O)NCc3ccco3)c(=O)c3ccccc32)cc1,1.2,0.323,i,-3.4,2.7,76.2*
O=C(O)c1ccccc1N/N=C/C1=C(N2CCOCC2)C(=C\c2ccccc2)/CC1,0.5,-0.604,/,/,/,16.8
CCC(=O)c1ccc(OCC(O)CN2CCOCC2)cc1 (stereo not given),0.6,-0.929,i,-6.2,2.8,10.9
COc1ccc(SC[C@H](CC(C)C)N2CCN(CCc3ccccc3)CCC2=O)cc1,0.1,0.148,/,/,/,39.7
COC(=O)c1ccc(Oc2c(Cl)cccc2[N+](=O)[O-])cc1,-0.1,0.279,i,45.4,2.7,40.9
S=C(Nc1ccc2nsnc2c1)N1CCCCCC1,-1.0,-0.684,i,-4.4,2.1,13.4
Cc1cc2ncn(/N=C/c3ccc(-c4ccccc4)o3)c2cc1C,0.5,-0.0696,i,-2.0,2.2,77.4*
SMILES,b-catenin transl,Dynein transport,Autophagy HCS,L major viab,MT stabilize HCS,CHOP inhibitor
Cn1cnc(S(=O)(=O)Nc2cc(-c3ccc(Cl)cc3)nn2C)c1,-2.1,-0.00384,/,/,/,-0.4
O=C(COC(=O)c1nc(-c2ccccc2)n(-c2cccc(C(F)(F)F)c2)n1)NCc1cccs1,2.1,-0.0927,i,-3.0,5.0,30.5
OCCC1CN(C2CSCCSC2)CCN1Cc1ccccc1 (stereo not given),0.9,1.39,i,-1.0,1.2,-3.9
CC(OC(=O)c1oc2ccccc2c1COc1ccccc1)C(=O)NC(N)=O (stereo not given),-0.9,0.62,+,10.3,5.3,31.2
NC(=O)c1ccc(Oc2ccc(C(N)=O)cc2)cc1,-2.8,0.702,/,/,/,4.0
CCOc1ccc(S(=O)(=O)NCc2ccc(C)cc2)c2cccnc12,1.1,-0.258,i,97.7*,3.1,-1.7
CC(C#N)(Nc1ccc(Cl)cc1)c1cccnc1 (stereo not given),-0.4,-0.021,i,70.2*,2.0,13.5
Cc1ccc(CCNC(=O)c2ccc(CS(=O)(=O)Cc3ccccc3F)o2)cc1,-3.5,-0.365,i,74.8*,1.5,20.3
O=P(OC1CCCCC1)(OC1CCCCC1)C(O)c1c(Cl)cccc1Cl (stereo not given),-0.8,-1.67,i,52.7*,2.6,84.0*
Cc1ccc(NC(=O)OCCN2CCN(Cc3ccccc3)CCC2=O)cc1,/,0.614,i,74.1*,4.4,17.6
Cc1cccc(N2CCN(C(=O)C3CCN(S(=O)(=O)c4cccc5nsnc45)CC3)CC2C)c1 (stereo not given),-0.7,-1.17,i,50.7*,5.2,83.4*
CC12CCC(c3c(C(=O)O)nn(-c4ccccc4)c31)C2(C)C (stereo not given),-6.0,-1.19,i,-5.1,2.3,7.6
CC(C)NC(=O)/C(C#N)=C/c1cccc(NC(=O)c2ccccc2Cl)c1,-1.9,2.73,i,100.2*,3.7,-55.5
Clc1ccc(OCc2nnc3n2CCCCC3)c(Cl)c1,-0.7,2.28,/,/,/,13.7
CCC(=C(c1ccc(OC)cc1)c1ccc(OC)cc1)c1cn(CC(O)CN2CCN(C)CC2)c2ccccc12 (stereo not given),22.0,0.784,+,100.3*,0.7,-21.2
CC1CCCC(NC(=O)Cc2ccc(Br)cc2)C1C (stereo not given),-3.5,-0.617,i,5.1,3.5,32.7
Cn1ccnc1C1CCCCN1Cc1nc(-c2ccc3c(c2)OCO3)no1 (stereo not given),-0.7,1.33,i,15.1,4.1,-4.4
CC(=O)Nc1ccc(NC(=O)C2CCCN2C(=O)Nc2ccc(F)c([N+](=O)[O-])c2)cc1 (stereo not given),0.7,-0.0214,i,-9.0,4.4,6.8
O=C1CCCC2=C1C(c1ccccc1)C1C(=O)c3ccccc3C1=N2 (stereo not given),-2.7,0.309,i,62.2*,2.8,10.5
CN1CCN(NS(=O)(=O)c2cccs2)CC1,-1.2,0.125,i,40.6,3.2,-6.3
C=CCSc1nc(Oc2ccccc2)c2sccc2n1,-0.7,-0.115,i,7.8,1.4,72.4*
CC(NC(=O)c1ccc(Cl)c(Cl)c1)c1ccc(-c2ccccc2)cc1 (stereo not given),-0.5,-0.409,/,/,/,36.2
CCN(CC)S(=O)(=O)c1cccc(C(=O)NC(Cc2c[nH]c3ccccc23)c2nnc3n2CCC3)c1 (stereo not given),/,1.66,i,63.1*,5.9,16.8

# Screening data (PubChem)
